Values after ≈ are worked out from the molar mass of the structure shown.
Tests used:
[1] = Cytotoxicity against human HEL cells assessed as altered cell morphology; format: cell-based
Summary of the method: (§1)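 Uninfected cell cultures run alongside the antiviral assays, exposed to serial compound dilutions and incubated at 37 °C for 2–4 days. Toxicity was scored microscopically and reported as the minimum cytotoxic concentration (MCC), the lowest concentration causing a detectable change in normal cell morphology.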

Influenza B virus [2] = experiment: Antiviral activity against Influenza B virus infected in MDCK cells assessed as inhibition of virus induced cytopathicity after 2 to 4 days by MTS assay; format: functional, organism-based
HeLa = experiment: Cytotoxicity against human HeLa cells assessed as cell viability by MTS assay; format: cell-based; conditions: hela
Summary of the method: (§2)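 Uninfected cultures were run in parallel with the antiviral assays. Viability was read by colorimetric formazan MTS assay.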

[3] = system: Respiratory syncytial virus; experiment: Antiviral activity against Respiratory syncytial virus infected in human HeLa cells assessed as inhibition of virus induced cytopathicity by visual scoring of CPE; format: functional, organism-based
Staphylococcus aureus = experiment: Antimicrobial activity against Staphylococcus aureus after 24 hrs by tube dilution method; format: functional
Sindbis virus = experiment: Antiviral activity against Sindbis virus infected in african green monkey Vero cells assessed as inhibition of virus induced cytopathicity after 2 to 4 days by MTS assay; format: functional, organism-based
Feline coronavirus = experiment: Antiviral activity against Feline coronavirus infected in cat CRFK cells assessed as inhibition of virus induced cytopathicity after 2 to 4 days by MTS assay; format: functional, organism-based; conditions: Alphacoronavirus 1, CRFK
Human alphaherpesvirus 1 [4] = experiment: Antiviral activity against Herpes simplex virus 1 KOS infected in HEL cells assessed as inhibition of virus induced cytopathicity after 2 to 4 days by MTS assay; format: functional, organism-based; conditions: Human alphaherpesvirus 1, KOS
[5] = Cytotoxicity against human HeLa cells assessed as altered cell morphology; format: cell-based; summary of the method: as §1
Candida albicans = experiment: Antimicrobial activity against Candida albicans after 48 hrs by tube dilution method; format: functional
[6] = system: Vesicular stomatitis virus; experiment: Antiviral activity against Vesicular stomatitis virus infected in HEL cells assessed as inhibition of virus induced cytopathicity after 2 to 4 days by MTS assay; format: functional, organism-based
Bacillus subtilis = experiment: Antimicrobial activity against Bacillus subtilis after 24 hrs by tube dilution method; format: functional
Summary of the method: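 Serial dilutions in double-strength nutrient broth (I.P.) with ciprofloxacin as reference, tube dilution, incubated 37 °C for 24 h. MIC is the lowest concentration that inhibited growth.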

[7] = system: Mammalian orthoreovirus 1; experiment: Antiviral activity against Reovirus 1 virus infected in african green monkey Vero cells assessed as inhibition of virus induced cytopathicity after 2 to 4 days by MTS assay; format: functional, organism-based; conditions: Mammalian orthoreovirus 1, Vero
Human alphaherpesvirus 1 [8] = experiment: Antiviral activity against thymidine kinase deficient acyclovir-resistant Herpes simplex virus 1 KOS infected in HEL cells assessed as inhibition of virus induced cytopathicity after 2 to 4 days by MTS assay; format: functional, organism-based; conditions: Human alphaherpesvirus 1, KOS
[9] = Cytotoxicity against cat CRFK cells assessed as cell viability by MTS assay; format: cell-based, Felis catus; conditions: crfk; summary of the method: as §2
Coxsackievirus B4 [10] = experiment: Antiviral activity against Coxsackie virus B4 infected in african green monkey Vero cells assessed as inhibition of virus induced cytopathicity after 2 to 4 days by MTS assay; format: functional, organism-based; conditions: Enterovirus B
[11] = system: Vesicular stomatitis virus; experiment: Antiviral activity against Vesicular stomatitis virus infected in human HeLa cells assessed as inhibition of virus induced cytopathicity after 2 to 4 days by MTS assay; format: functional, organism-based
[12] = system: Vesicular stomatitis virus; experiment: Antiviral activity against Vesicular stomatitis virus infected in human HeLa cells assessed as inhibition of virus induced cytopathicity by visual scoring of CPE; format: functional, organism-based
Human respirovirus 3 = experiment: Antiviral activity against parainfluenza-3 virus infected in african green monkey Vero cells assessed as inhibition of virus induced cytopathicity after 2 to 4 days by MTS assay; format: functional, organism-based; conditions: Human respirovirus 3, Vero
Coxsackievirus B4 [13] = experiment: Antiviral activity against coxsackievirus B4 infected in human HeLa cells assessed as inhibition of virus induced cytopathicity after 2 to 4 days by MTS assay; format: functional, organism-based; conditions: Enterovirus B
Influenza A virus [14] = experiment: Antiviral activity against Influenza A H3N2 virus subtype infected in MDCK cells assessed as inhibition of virus induced cytopathicity by visual scoring of CPE; format: functional, organism-based
[15] = Cytotoxicity against african green monkey Vero cells assessed as altered cell morphology; format: cell-based; conditions: chlorocebus sabaeus; summary of the method: as §1
[16] = Cytotoxicity against MDCK cells assessed as altered cell morphology; format: cell-based, Canis lupus familiaris; conditions: dog; summary of the method: as §1
MDCK = experiment: Cytotoxicity against MDCK cells assessed as cell viability by MTS assay; format: cell-based, Canis lupus familiaris; conditions: dog, mdck; summary of the method: as §2
Coxsackievirus B4 [17] = experiment: Antiviral activity against coxsackievirus B4 infected in human HeLa cells assessed as inhibition of virus induced cytopathicity by visual scoring of CPE; format: functional, organism-based; conditions: Enterovirus B
Punta Toro virus = experiment: Antiviral activity against Punta Toro virus infected in african green monkey Vero cells assessed as inhibition of virus induced cytopathicity after 2 to 4 days by MTS assay; format: functional, organism-based
Vaccinia virus = experiment: Antiviral activity against Vaccinia virus infected in HEL cells assessed as inhibition of virus induced cytopathicity after 2 to 4 days by MTS assay; format: functional, organism-based; conditions: Orthopoxvirus vaccinia
Influenza A virus [18] = experiment: Antiviral activity against Influenza A H3N2 virus subtype infected in MDCK cells assessed as inhibition of virus induced cytopathicity after 2 to 4 days by MTS assay; format: functional, organism-based
Influenza B virus [19] = experiment: Antiviral activity against Influenza B virus infected in MDCK cells assessed as inhibition of virus induced cytopathicity by visual scoring of CPE; format: functional, organism-based
Felid alphaherpesvirus 1 = experiment: Antiviral activity against Feline herpesvirus 1 infected in cat CRFK cells assessed as inhibition of virus induced cytopathicity after 2 to 4 days by MTS assay; format: functional, organism-based; conditions: Felid alphaherpesvirus 1, CRFK
Human alphaherpesvirus 2 = experiment: Antiviral activity against Herpes simplex virus 2 G infected in HEL cells assessed as inhibition of virus induced cytopathicity after 2 to 4 days by MTS assay; format: functional, organism-based; conditions: Human alphaherpesvirus 2, strain G
Escherichia coli = experiment: Antimicrobial activity against Escherichia coli after 24 hrs by tube dilution method; format: functional
[20] = system: Respiratory syncytial virus; experiment: Antiviral activity against Respiratory syncytial virus infected in human HeLa cells assessed as inhibition of virus induced cytopathicity after 2 to 4 days by MTS assay; format: functional, organism-based
Aspergillus niger = experiment: Antimicrobial activity against Aspergillus niger after 7 days by tube dilution method; format: functional; conditions: 168 h

Compound | MCC [1] [µg/mL] | EC50 (Influenza B virus [2]) [µg/mL] | CC50 (HeLa) [µg/mL] | EC50 [3] [µg/mL] | MBC (Staphylococcus aureus) [µg/mL] | EC50 (Sindbis virus) [µg/mL] | EC50 (Feline coronavirus) [µg/mL] | EC50 (Human alphaherpesvirus 1 [4]) [µg/mL] | MCC [5] [µg/mL] | MFC (Candida albicans) [µg/mL] | EC50 [6] [µg/mL] | MBC (Bacillus subtilis) [µg/mL] | EC50 [7] [µg/mL] | EC50 (Human alphaherpesvirus 1 [8]) [µg/mL] | CC50 [9] [µg/mL] | EC50 (Coxsackievirus B4 [10]) [µg/mL] | EC50 [11] [µg/mL] | EC50 [12] [µg/mL] | EC50 (Human respirovirus 3) [µg/mL] | EC50 (Coxsackievirus B4 [13]) [µg/mL] | further results
COc1ccc(C(=O)n2c(-c3ccc(S(=O)(=O)O)cc3)nc3ccccc32)cc1 | > 100 | > 100 | > 100 | > 100 | > 50 | > 100 | > 100 | > 100 | > 100 | > 50 | > 100 | > 50 | > 100 | > 100 | > 100 | > 100 | > 100 | > 100 | > 100 | > 100 | EC50 (Influenza A virus [14]): > 100 µg/mL; MCC [15]: > 100 µg/mL; MCC [16]: > 100 µg/mL; CC50 (MDCK): > 100 µg/mL; EC50 (Coxsackievirus B4 [17]): > 100 µg/mL; EC50 (Punta Toro virus): > 100 µg/mL; EC50 (Vaccinia virus): > 100 µg/mL; EC50 (Influenza A virus [18]): > 100 µg/mL; EC50 (Influenza B virus [19]): > 100 µg/mL; EC50 (Felid alphaherpesvirus 1): > 100 µg/mL; EC50 (Human alphaherpesvirus 2): > 100 µg/mL; MBC (Escherichia coli): 3.12 µg/mL (≈ 7.64 µM); EC50 [20]: > 100 µg/mL; MFC (Aspergillus niger): > 50 µg/mL
O=C(c1ccccc1Cl)n1c(-c2ccc(S(=O)(=O)O)cc2)nc2ccccc21 | > 100 | > 100 | > 100 | > 100 | 25 (≈ 60.6 µM) | > 100 | > 100 | > 100 | > 100 | > 50 | > 100 | > 50 | > 100 | > 100 | > 100 | > 100 | > 100 | > 100 | > 100 | > 100 | EC50 (Influenza A virus [14]): > 100 µg/mL; MCC [15]: > 100 µg/mL; MCC [16]: > 100 µg/mL; CC50 (MDCK): > 100 µg/mL; EC50 (Coxsackievirus B4 [17]): > 100 µg/mL; EC50 (Punta Toro virus): > 100 µg/mL; EC50 (Vaccinia virus): > 100 µg/mL; EC50 (Influenza A virus [18]): > 100 µg/mL; EC50 (Influenza B virus [19]): > 100 µg/mL; EC50 (Felid alphaherpesvirus 1): > 100 µg/mL; EC50 (Human alphaherpesvirus 2): > 100 µg/mL; MBC (Escherichia coli): 1.56 µg/mL (≈ 3.78 µM); EC50 [20]: > 100 µg/mL; MFC (Aspergillus niger): > 50 µg/mL
CCCCC(=O)n1c(-c2ccc(S(=O)(=O)O)cc2)nc2ccccc21 | > 100 | > 100 | > 100 | > 100 | 6.25 (≈ 17.4 µM) | > 100 | > 100 | > 100 | > 100 | 12.5 (≈ 34.9 µM) | > 100 | 6.25 (≈ 17.4 µM) | > 100 | > 100 | > 100 | > 100 | > 100 | > 100 | > 100 | > 100 | EC50 (Influenza A virus [14]): > 100 µg/mL; MCC [15]: > 100 µg/mL; MCC [16]: > 100 µg/mL; CC50 (MDCK): > 100 µg/mL; EC50 (Coxsackievirus B4 [17]): > 100 µg/mL; EC50 (Punta Toro virus): > 100 µg/mL; EC50 (Vaccinia virus): > 100 µg/mL; EC50 (Influenza A virus [18]): > 100 µg/mL; EC50 (Influenza B virus [19]): > 100 µg/mL; EC50 (Felid alphaherpesvirus 1): > 100 µg/mL; EC50 (Human alphaherpesvirus 2): > 100 µg/mL; MBC (Escherichia coli): 6.25 µg/mL (≈ 17.4 µM); EC50 [20]: > 100 µg/mL; MFC (Aspergillus niger): > 50 µg/mL
C/C=C/C(=O)n1c(-c2ccc(S(=O)(=O)O)cc2)nc2ccccc21 | > 100 | > 100 | > 100 | > 100 | 12.5 (≈ 36.5 µM) | > 100 | > 100 | > 100 | > 100 | > 50 | > 100 | 50 (≈ 146 µM) | > 100 | > 100 | > 100 | > 100 | > 100 | > 100 | > 100 | > 100 | EC50 (Influenza A virus [14]): > 100 µg/mL; MCC [15]: > 100 µg/mL; MCC [16]: > 100 µg/mL; CC50 (MDCK): > 100 µg/mL; EC50 (Coxsackievirus B4 [17]): > 100 µg/mL; EC50 (Punta Toro virus): > 100 µg/mL; EC50 (Vaccinia virus): > 100 µg/mL; EC50 (Influenza A virus [18]): > 100 µg/mL; EC50 (Influenza B virus [19]): > 100 µg/mL; EC50 (Felid alphaherpesvirus 1): > 100 µg/mL; EC50 (Human alphaherpesvirus 2): > 100 µg/mL; MBC (Escherichia coli): 12.5 µg/mL (≈ 36.5 µM); EC50 [20]: > 100 µg/mL; MFC (Aspergillus niger): > 50 µg/mL

Reference: ChEMBL document CHEMBL1629526, “4-[1-(Substituted aryl/alkyl carbonyl)-benzoimidazol-2-yl]-benzenesulfonic acids: synthesis, antimicrobial activity, QSAR studies, and antiviral evaluation” (Eur J Med Chem, 2010)
